Test results published in ChEMBL document CHEMBL4819003, “Optimization of novel oxidative DIMs as Nur77 modulators of the Nur77-Bcl-2 apoptotic pathway” (Eur J Med Chem, 2021).
The source made the active and inactive calls. The rule behind the calls is not given here.

Experiments:
HCT-116 [1] = assay: Induction of apoptosis in human HCT-116 cells assessed as PARP cleavage at 0.5 uM measured after 6 hrs by western blot assay; type: functional, cell-based
Summary of the method: (§1)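 Cells exposed to 0.5 µM for 6 h. Lysates resolved by SDS-PAGE and blotted to PVDF, blocked in 5% milk/TBST, probed with primary antibodies at 1:1000, ECL detection. Apoptosis scored as the densitometric ratio of cleaved PARP band to intact PARP band; mean ± SD, n = 3.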

MDA-MB-231 [2] = assay: Induction of apoptosis in human MDA-MB-231 cells assessed as PARP cleavage at 0.5 uM measured after 6 hrs by western blot assay; type: functional, cell-based; summary of the method: as §1
MCF-10A = assay: Cytotoxicity against human MCF-10A cells assessed as inhibition of cell growth measured after 24 hrs by MTT assay; type: cell-based
Summary of the method: (§2)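 MTT viability assay, 24 h exposure to a concentration series, 10^4 cells/well. Cancer lines were in DMEM (BT549, MDA-MB-231) or RPMI-1640 (HCT116, SW620) with 10% FBS. MCF10A and NCM460 were in DMEM with 20% FBS and 10 ng/ml EGF. MTT at 5 mg/mL for 4 h at 37 °C, formazan dissolved in DMSO, A490. IC50 from curve fit; mean ± SD, at least 6 experiments.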

HCT-116 [3] = assay: Cytotoxicity against human HCT-116 cells assessed as inhibition of cell growth measured after 24 hrs by MTT assay; type: functional, cell-based; summary of the method: as §2
NCM460 = assay: Cytotoxicity against human NCM460 cells assessed as inhibition of cell growth measured after 24 hrs by MTT assay; type: cell-based; summary of the method: as §2
BT-549 = assay: Cytotoxicity against human BT-549 cells assessed as inhibition of cell growth measured after 24 hrs by MTT assay; type: functional, cell-based; conditions: BT-549, 24 h; summary of the method: as §2
SW-620 = assay: Cytotoxicity against human SW-620 cells assessed as inhibition of cell growth measured after 24 hrs by MTT assay; type: functional, cell-based; conditions: SW-620, 24 h; summary of the method: as §2
MEF [4] = assay: Induction of apoptosis in mouse MEF cells deficient in Bcl2 assessed as PARP cleavage at 0.5 uM measured after 6 hrs by Western blot assay; type: functional, cell-based
Summary of the method: (§3)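 Wild-type, Nur77−/− or Bcl-2−/− mouse embryonic fibroblasts grown in DMEM with 10% FBS and treated with 0.5 µM for 6 h. PARP cleavage detected by western blot, primary antibodies at 1:1000, ECL.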

MEF [5] = assay: Induction of apoptosis in mouse MEF cells lacking Nur77 assessed as PARP cleavage at 0.5 uM measured after 6 hrs by western blot assay; type: functional, cell-based; summary of the method: as §3
[6] = target: T1, Nuclear receptor subfamily 4immunitygroup A member 1 (Homo sapiens, UniProt P22736); assay: Binding affinity to recombinant human N-terminal His-tagged Nur77-LBD (367 to 598 residues) expressed in Escherichia coli BL21 DE3 by surface plasmon resonance assay
Summary of the method: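 His-tagged human Nur77-LBD (367–598) from E. coli BL21 DE3, diluted to 0.05 mg/mL in 10 mM NaAc pH 5.0 and amine-coupled to a CM5 chip (~9000 RU). Compounds at 0.01–5 µM in PBS with 0.4% DMSO, 25 °C, 30 µL/min; 150 s association, 420 s dissociation, regeneration with 10 mM glycine-HCl pH 2.5. Reference- and blank-subtracted; Kd from global 1:1 kinetic fit.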

[7] = target: T1, Nuclear receptor subfamily 4immunitygroup A member 1; assay: Binding affinity to recombinant human N-terminal His-tagged Nur77-LBD (367 to 598 residues) expressed in Escherichia coli BL21 DE3 by flourescence quenching assay
Summary of the method: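 Human Nur77-LBD (367–598), N-terminal His tag, pET15b in E. coli BL21 DE3, Ni resin purified. Nur77-LBD at 1 µM in PBS in a quartz cell, titrated with compound over 0.01–1 µM at 25 °C. Excitation 280 nm, emission scanned 300–500 nm; peak intensity at 330 nm versus compound concentration fitted to a reported formula for Kd.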

MEF [8] = assay: Induction of apoptosis in wild type mouse MEF cells assessed as PARP cleavage at 0.5 uM measured after 6 hrs by western blot assay; type: functional, cell-based; summary of the method: as §3
MDA-MB-231 [9] = assay: Cytotoxicity against human MDA-MB-231 cells assessed as inhibition of cell growth measured after 24 hrs by MTT assay; type: functional, cell-based; conditions: MDA-MB-231, 24 h; summary of the method: as §2
MDA-MB-231 [10] = assay: Induction of apoptosis in human MDA-MB-231 cells assessed as PARP cleavage at 0.5 uM measured after 6 hrs by western blot assay relative to Di(1H-indol-3-yl)(4-(trifluoromethyl)phenyl)methylium methanesulfonate; type: functional
Summary of the method: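 MDA-MB-231 in DMEM with 10% FBS, 0.5 µM for 6 h, then PARP western blot with 1:1000 primary antibodies and ECL. Cleaved PARP/PARP band intensity ratio expressed relative to the reference methylium methanesulfonate, whose ratio was set to 1. Mean ± SD, n = 3.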

T1 sequence (P22736 whole entry, the tested form may be a part): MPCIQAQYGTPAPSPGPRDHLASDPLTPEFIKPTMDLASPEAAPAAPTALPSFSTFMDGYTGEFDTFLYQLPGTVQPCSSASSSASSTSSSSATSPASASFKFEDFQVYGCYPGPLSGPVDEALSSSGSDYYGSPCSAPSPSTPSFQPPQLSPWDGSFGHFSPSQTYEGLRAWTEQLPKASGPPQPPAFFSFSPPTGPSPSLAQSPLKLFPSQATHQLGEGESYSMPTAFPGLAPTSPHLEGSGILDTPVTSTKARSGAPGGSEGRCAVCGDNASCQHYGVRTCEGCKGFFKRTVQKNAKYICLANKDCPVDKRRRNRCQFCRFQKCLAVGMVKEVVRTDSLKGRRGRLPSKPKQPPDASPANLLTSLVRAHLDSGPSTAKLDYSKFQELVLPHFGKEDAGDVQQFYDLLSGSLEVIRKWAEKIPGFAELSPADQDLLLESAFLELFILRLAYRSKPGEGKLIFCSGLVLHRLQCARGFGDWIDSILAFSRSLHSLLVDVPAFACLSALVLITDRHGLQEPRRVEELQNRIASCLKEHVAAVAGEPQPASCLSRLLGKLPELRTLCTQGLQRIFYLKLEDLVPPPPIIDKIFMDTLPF

SMILES	Activity (HCT-116 [1])	Activity (MDA-MB-231 [2])	other results
Fc1cccc([C+](c2c[nH]c3ccccc23)c2c[nH]c3ccccc23)c1	Active	Active	–
Oc1ccccc1[C+](c1c[nH]c2ccccc12)c1c[nH]c2ccccc12	inactive	inactive	–
Oc1cccc([C+](c2c[nH]c3ccccc23)c2c[nH]c3ccccc23)c1	Active	inactive	–
Clc1ccccc1[C+](c1c[nH]c2ccccc12)c1c[nH]c2ccccc12	inactive	inactive	–
COC(=O)c1ccc([C+](c2c[nH]c3ccccc23)c2c[nH]c3ccccc23)cc1	Active	Active	–
Clc1ccc([C+](c2c[nH]c3ccccc23)c2c[nH]c3ccccc23)cc1	Active	inactive	–
c1cncc([C+](c2c[nH]c3ccccc23)c2c[nH]c3ccccc23)c1	Active	inactive	–
Cn1cc([C+](c2ccc(C(F)(F)F)cc2)c2cn(C)c3ccccc23)c2ccccc21	inactive	Active	–
FC(F)(F)c1ccc([C+](c2c[nH]c3ccccc23)c2c[nH]c3ccccc23)cc1	–	–	IC50 (MCF-10A; mcf-10a): 3580 nM; IC50 (HCT-116 [3]; hct-116): 260 nM; IC50 (NCM460; ncm460): 5130 nM
Fc1ccccc1[C+](c1c[nH]c2ccccc12)c1c[nH]c2ccccc12	inactive	inactive	–
Fc1ccc([C+](c2c[nH]c3ccccc23)c2c[nH]c3ccccc23)cc1	Active	Active	–
Clc1cccc([C+](c2c[nH]c3ccccc23)c2c[nH]c3ccccc23)c1	Active	inactive	–
FC(F)(F)c1ccc([C+](c2c[nH]c3ccccc23)c2c[nH]c3ccccc23)c(C(F)(F)F)c1	inactive	inactive	–
CCCCCn1cc([C+](c2ccc(C(F)(F)F)cc2)c2c[nH]c3ccccc23)c2ccccc21	inactive	inactive	–
Oc1ccc([C+](c2c[nH]c3ccccc23)c2c[nH]c3ccccc23)cc1	inactive	Active	–
Cc1cccc([C+](c2c[nH]c3ccccc23)c2c[nH]c3ccccc23)c1	Active	inactive	–
COc1cccc([C+](c2c[nH]c3ccccc23)c2c[nH]c3ccccc23)c1	Active	inactive	–
CCn1cc([C+](c2ccc(C(F)(F)F)cc2)c2c[nH]c3ccccc23)c2ccccc21	Active	Active	IC50 (BT-549): 50 nM; IC50 (SW-620): 100 nM; IC50 (MCF-10A; Homo sapiens, MCF-10A, 24 h): 1500 nM; IC50 (HCT-116 [3]; Homo sapiens, HCT-116, 24 h): 100 nM; IC50 (NCM460; Homo sapiens, NCM460, 24 h): 3080 nM; Activity (MEF [4]): inactive; Activity (MEF [5]): inactive; Kd [6]: 36 nM; Kd [7]: 66 nM; Activity (MEF [8]): Active; IC50 (MDA-MB-231 [9]): 80 nM

SMILES	Activity (HCT-116 [1])	Activity (MDA-MB-231 [2])	other results
CS(=O)(=O)[O-].c1ccc([C+](c2c[nH]c3ccccc23)c2c[nH]c3ccccc23)cc1	inactive	Active	fold change (FC) (MDA-MB-231 [10]): 0.01
CCCCn1cc([C+](c2ccc(C(F)(F)F)cc2)c2c[nH]c3ccccc23)c2ccccc21	Active	Active	–
FC(F)(F)c1ccc([C+](c2c[nH]c3ccccc23)c2c[nH]c3ccccc23)cn1	Active	Active	IC50 (BT-549): 50 nM; IC50 (SW-620): 140 nM; IC50 (MCF-10A; Homo sapiens, MCF-10A, 24 h): 2980 nM; IC50 (HCT-116 [3]; Homo sapiens, HCT-116, 24 h): 350 nM; IC50 (NCM460; Homo sapiens, NCM460, 24 h): 8100 nM; Activity (MEF [4]): inactive; Activity (MEF [5]): inactive; Activity (MEF [8]): Active; IC50 (MDA-MB-231 [9]): 230 nM
c1csc([C+](c2c[nH]c3ccccc23)c2c[nH]c3ccccc23)c1	Active	inactive	–
Cc1ccc([C+](c2c[nH]c3ccccc23)c2c[nH]c3ccccc23)cc1	inactive	inactive	–
FC(F)(F)c1ccccc1[C+](c1c[nH]c2ccccc12)c1c[nH]c2ccccc12	inactive	inactive	–
O=C(O)c1ccc([C+](c2c[nH]c3ccccc23)c2c[nH]c3ccccc23)cc1	Active	inactive	–
FC(F)(F)c1cccc([C+](c2c[nH]c3ccccc23)c2c[nH]c3ccccc23)c1.[Cl-]	Active	Active	IC50 (BT-549): 70 nM; IC50 (SW-620): 130 nM; IC50 (MCF-10A; Homo sapiens, MCF-10A, 24 h): 5030 nM; IC50 (HCT-116 [3]; Homo sapiens, HCT-116, 24 h): 310 nM; IC50 (NCM460; Homo sapiens, NCM460, 24 h): 10000 nM; IC50 (MDA-MB-231 [9]): 290 nM; fold change (FC) (MDA-MB-231 [10]): 1.76
c1ccc(-c2ccc([C+](c3c[nH]c4ccccc34)c3c[nH]c4ccccc34)cc2)cc1	Active	Active	–
c1coc([C+](c2c[nH]c3ccccc23)c2c[nH]c3ccccc23)c1	Active	inactive	–
c1ccc2c([C+](c3c[nH]c4ccccc34)c3csc4ccccc34)c[nH]c2c1	Active	inactive	–
CCCn1cc([C+](c2ccc(C(F)(F)F)cc2)c2c[nH]c3ccccc23)c2ccccc21	Active	Active	IC50 (BT-549): 100 nM; IC50 (SW-620): 160 nM; IC50 (MCF-10A; Homo sapiens, MCF-10A, 24 h): 1310 nM; IC50 (HCT-116 [3]; Homo sapiens, HCT-116, 24 h): 350 nM; IC50 (NCM460; Homo sapiens, NCM460, 24 h): 5090 nM; Activity (MEF [4]): inactive; Activity (MEF [5]): inactive; Activity (MEF [8]): Active; IC50 (MDA-MB-231 [9]): 170 nM
CC(C)(C)c1ccc([C+](c2c[nH]c3ccccc23)c2c[nH]c3ccccc23)cc1	inactive	inactive	–
c1ccc2c([C+](c3c[nH]c4ccccc34)c3c[nH]c4ccccc34)c[nH]c2c1	Active	inactive	–
CCc1ccc([C+](c2c[nH]c3ccccc23)c2c[nH]c3ccccc23)cc1	inactive	inactive	–
O=[N+]([O-])c1ccc([C+](c2c[nH]c3ccccc23)c2c[nH]c3ccccc23)cc1	Active	inactive	–
COc1ccc([C+](c2c[nH]c3ccccc23)c2c[nH]c3ccccc23)cc1	inactive	inactive	–
